Compound activity deposited in PubChem BioAssay by Sanford-Burnham Center for Chemical Genomics.
CHOP UPR activ: apoptotic UPR (CHOP) activation. CHO-CHOP luciferase reporter, luminescence; percent of tunicamycin response over DMSO baseline. activation, % at 10 µM. 330,000 compounds, 0.34% hits;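 active = at 10 µM dose, activation of 40% or more, normalized to positive control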
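Evaluation: % reporter activation, DMSO baseline versus tunicamycin full activation; System: CHO-CHOP luciferase reporter cell line; Input: 500 cells/well; Incubation: 6 h compound treatment, 37 °C; Measured by: Steady-Glo luciferase luminescence; Dosing: one dose, 10 µM in 0.5% DMSO; Buffer or medium: F12 medium, 10% FBS; Benchmarks: positive tunicamycin 10 µg/mL, negative DMSO alone.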
TIM10 inh: growth inhibitors of TIM10 yeast strain; 330,000 compounds, 1.4% hits; inhibition, % at 10 µM; S. cerevisiae TIM10 strain growth, BacTiter-Glo luminescence, 24 h;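 active = inhibition of 40% or more at the single tested concentration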;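 note: wild-type TIM10 isogenic control strain grown at permissive 25 °C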
UPR XBP1 act: adaptive UPR (XBP1) activation; CHO-XBP1 luciferase reporter, IRE1-XBP1 UPR activation, luminescence; percent of tunicamycin response, DMSO as zero; activation, % at 20 µM; 330,000 compounds, 0.33% hits; AID 463104;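 active = versus positive control, 20 µM dose yields 30% or more activation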
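Test system: CHO-XBP1 luciferase reporter cells | Buffer or medium: Serum-containing F12 medium, 10% FBS | Schedule: 6 h compound exposure at 37 °C, 5% CO2 | Detection: Steady-Glo luciferase glow luminescence, 10 min after reagent addition | Read-out basis: Activation, % of tunicamycin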
tim10-1 inh: inhibits growth of tim10-1 mutant yeast | S. cerevisiae tim10-1 ts strain growth, BacTiter-Glo, 24 h | inhibition, % at 20 µM | 330,000 compounds, 2.2% hits | AID 463190;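 active = inhibition of at least 40%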;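 note: mutant grown at 25 °C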
tim23-1 inh: tim23-1 yeast growth inhibition | AID 463212 | S. cerevisiae tim23-1 growth, BacTiter-Glo luminescence, 24 h | inhibition, % at 20 µM | 330,000 compounds, 1.3% hits;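 active = growth inhibition of the mutant yeast at or above 50%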;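 note: temperature-sensitive mutant grown at 25 °C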
tim10-1 confirm: tim10-1 yeast growth inhibition, confirmed; inhibition, % at 20 µM; S. cerevisiae tim10-1 ts strain growth, BacTiter-Glo, 24 h; 7,400 compounds, 56% hits; shares compounds with tim10-1 inh;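 active = inhibition of yeast growth at or above a set limit in either of two repeat tests at 20 µM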;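 note: tim10-1 mutant grown at permissive 25 °C to find synthetic lethal compounds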
Numbers stand for hits; . = inactive; / = not tested or not shown. Most compounds without a hit are left out; they make up all but 3.9% or so of the library.

SMILES	CHOP UPR activ	TIM10 inh	UPR XBP1 act	tim10-1 inh	tim23-1 inh	tim10-1 confirm
O=C(NN1CCOCC1)c1ccc(Br)cc1	.	.	.	42.3	.	.
COc1cccc(CNC(=O)c2ccc(NC(=O)C3=CSCCO3)cc2)c1	.	.	.	45	.	.
COc1ccc(-c2ccc3oc(-c4ccsc4)cc(=O)c3c2)cc1F	.	.	.	.	.	/
O=S(=O)(/N=C(/c1ccccc1)N1CCOCC1)c1ccc(F)cc1	.	.	.	.	.	/
O=c1c2ccccc2c(-c2cccc(C(F)(F)F)c2)nn1-c1ccccc1	.	.	.	.	.	/
COc1cc(/C=C(\C#N)c2nc3ccccc3s2)cc([N+](=O)[O-])c1O	.	.	.	46	.	.
Cc1nc2ccn(Cc3ccccc3)c(=O)c2cc1C(=O)N1CCN(c2ccccc2)CC1	.	.	.	.	.	/
O=C(Nc1ccccc1)c1ccc(-c2ccccc2C(F)(F)F)o1	.	.	.	44	.	.
Cc1ccc(C(=O)NCC(=O)Nc2ccccc2C(F)(F)F)cc1	.	.	.	.	.	/
CCOC(=O)c1c(-c2ccc(C)o2)csc1NC(=O)COC(=O)c1cccs1	.	.	.	42	.	.
COc1ccc(-n2cc(-c3ccc(Cl)cc3)[nH]c2=S)cc1	.	.	.	.	.	/
Cc1ccc(N/C(=N/S(=O)(=O)c2cccs2)c2ccccc2)c(C)c1	.	.	.	46	.	.
CC(=O)Oc1ccc(/C(C)=N/N2CCN(Cc3ccc(C)cc3)CC2)cc1	.	.	.	.	.	/
N/C(=N\OC(=O)CCCc1ccccc1)c1ccccc1	.	.	.	45	.	44
CCOC(=O)c1c2c(n(C)c1COC)C(=O)C(=O)c1ccc(Br)cc1-2	.	.	.	48	.	.
O=S(=O)(c1cc(Cl)ccc1Br)N1CCCCC1	.	.	.	43	.	32
CC(=O)NC(=S)Nc1ccc([N+](=O)[O-])cc1C	.	.	.	.	.	/
COC(=O)CSc1nc2c(c(-c3ccco3)c1C#N)CCCC2	.	.	.	47	.	40
O=C(CSc1ncn[nH]1)Nc1cc(S(=O)(=O)N2CCCC2)ccc1Cl	.	.	.	.	.	/
CON(C)C(=O)CC(CNC(=O)OC(C)(C)C)c1ccc(Cl)cc1 (stereo not drawn)	.	.	.	.	.	/
C/C(=N\O)c1c(C)c2ccccc2n1C	.	.	.	.	.	/
O=C1CNC(=O)N1CC(O)Cn1c2ccccc2c2ccccc21 (stereo not drawn)	.	.	.	.	.	/
CCN(CC)CCCCN1c2ccccc2Sc2ccccc21	.	.	.	41	.	.
CCOc1cccc(-c2nnc3sc(C4CCCCC4)nn23)c1	.	.	.	41	.	.
c1ccc(-c2cc(-c3nc4ccccc4[nH]3)c3ccccc3n2)cc1	.	.	.	51	.	38
SMILES	CHOP UPR activ	TIM10 inh	UPR XBP1 act	tim10-1 inh	tim23-1 inh	tim10-1 confirm
CC(C)Oc1ccc(CNC(=S)N/N=C/c2ccc([N+](=O)[O-])cc2)cc1	.	.	.	43	.	.
CCSc1c([N+](=O)[O-])c(=O)n(-c2ccccc2)c2ccccc12	.	.	.	46.7	.	45.5
C=CCOC(=O)/C(=C\c1ccccc1)NC(=O)c1ccc(C)cc1	.	.	.	40	.	.
Cc1ccc(S(=O)(=O)Nc2ccc(N=Nc3ccc(O)cc3)cc2)cc1	.	.	.	40	.	47
CC(C)(C)C(=O)NC(=S)Nc1ccc(Cc2ccncc2)cc1	.	.	.	44.3	.	.
CCc1ccc2[nH]c(=O)c(C3C(C#N)=C(N)Oc4c3ccc3cccnc43)cc2c1 (stereo not drawn)	.	.	.	41	.	.
COc1cc(NC(=O)c2cc(-c3ccccc3Cl)on2)cc(OC)c1OC	.	.	.	45.1	.	.
Cc1cc(NC(=O)COC(=O)c2ccc([N+](=O)[O-])cc2Cl)no1	.	.	.	.	.	/
CC(=O)Nc1ccc(C(=O)OCc2ccc(F)cc2)cc1	.	.	.	42	.	.
O=C(CN1C(=O)/C(=C/c2ccccc2)SC1=S)N1CCN(CCc2ccccn2)CC1	.	.	.	42	.	.
NNC(=O)C1CC(O)CN1S(=O)(=O)c1ccc2ccccc2c1 (stereo not drawn)	.	.	.	.	.	/
O=C(N/N=C/c1ccc(Cl)cc1)c1ccc2c(c1)OCO2	.	.	.	.	.	/
CC(C)NC(=O)c1cc(-c2ccco2)nn1-c1ccc(Cl)cc1	.	.	.	44	.	.
COc1ccc(NC(=O)C2CCCN2S(=O)(=O)c2cccs2)c([N+](=O)[O-])c1 (stereo not drawn)	.	.	.	.	.	/
COc1ccc(-c2cc(C)no2)cc1S(=O)(=O)N(C)c1ccc(C)cc1	.	.	.	45	.	.
COc1ccc(NC(=O)N(C)C[C@H]2Oc3c(NS(=O)(=O)c4cccs4)cccc3C(=O)N([C@@H](C)CO)C[C@@H]2C)cc1	.	.	.	.	.	/
Cc1cc(=O)[nH]c(N=N/C(=N/Nc2ccc(O)cc2)c2ccccc2)n1	.	.	.	50	.	38
CCN(CC)S(=O)(=O)c1ccc(=O)n(CC(=O)N2Cc3ccccc3CC2C(N)=O)c1 (stereo not drawn)	.	.	.	.	.	/
C=CCOc1ccccc1/C=c1\sc2nc(-c3oc4ccccc4c3C)nn2c1=O	.	.	.	.	.	/
CC1CCCC(n2c(=S)[nH]c3ccccc3c2=O)C1C (stereo not drawn)	.	.	.	41.8	.	.
N/C(=N\S(=O)(=O)c1cc(C(F)(F)F)cc(C(F)(F)F)c1)c1ccc(Cl)cc1	.	.	.	46	.	43
CC1Cc2cc(S(=O)(=O)N3CCCC(C(=O)N4CCCCC4)C3)ccc2N1C(=O)C1CC1 (stereo not drawn)	.	.	.	42.7	.	.
O=C(OCCN1CCN(C2=NS(=O)(=O)c3ccccc32)CC1)c1ccccc1F	.	.	.	.	.	/
CCOc1cc(S(=O)(=O)Nc2ccc(CC)cc2)ccc1Cl	.	.	.	59	.	.
CCCCNC(=S)N1CCn2cccc2C1c1ccc(F)cc1 (stereo not drawn)	.	.	.	44	.	.
CN(C)C(=O)CCc1ccc2c3c([nH]c2c1)[C@]1(C)[C@@H](C(=O)N2CCCCC2)C[C@H](CC(=O)NCC24CC5CC(CC(C5)C2)C4)C(=O)N1CC3	.	.	.	.	.	/
CCN(CC)C(=O)c1ccc(COc2ccccc2Cl)cc1	.	.	.	42	.	.
Cc1sc2nc(CN3CCOCC3)nc(Oc3ccc(NC(=O)c4ccco4)cc3)c2c1C	.	.	.	48	.	.
CCOC(=O)C1CCN(C(=O)COC(=O)C23CC4CC(CC(C4)C2)C3)CC1	.	.	.	.	.	/
COc1ccc(CCNC(=O)c2c(-c3ccccc3Cl)noc2C)cc1	.	.	.	.	.	/
